Measured values: ChEMBL document CHEMBL4513216, “Probing the Open Global Health Chemical Diversity Library for Multistage-Active Starting Points for Next-Generation Antimalarials” (ACS Infect Dis, 2020)

Assay: Toxicity liver stage against HepG2, at 10uM
Type: cell-based
Parameters: test concentration 10 uM, cell line HepG2-A16-CD81EGFP
Details: human, HepG2-A16-CD81EGFP cells; read-out: INHIBITION
Procedure, shortened: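 Uninfected HepG2-A16-CD81EGFP cells, 3 × 10^3 per well, 1536-well, plated on prespotted compound at 10 μM final, parasite-free screening media added to match infected plates; puromycin 10 μM positive, DMSO 0.5% negative; run in parallel with 48 h PbLuc assay at 37 °C, 5% CO2; viability by CellTiter-Glo luminescence, normalized to controls.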

Row | Structure (SMILES) | cytotoxicity at 10 µM [%]
1 | O=C(NC1CCCN(CCCc2ccccc2)C1)c1ccncc1 (stereo unspecified) | 0.524
2 | Fc1cccc2[nH]c(CN3CCc4cncnc4C3)nc12 | -1.03
3 | CCN1C(=O)C2(CCCCC2)NC1c1cc(C#N)n(C)c1C (stereo unspecified) | 4.59
4 | CCn1cnnc1CNC(=O)N1CCN(C(C)C)CC1 | -18.1
5 | CNC(=O)c1ccc2c(c1)C1(CCN(CCOC)CC1)C(=O)N2 | -1.92
6 | N#Cc1cccc(S(=O)(=O)NC2CCN(Cc3ccccc3)C2=O)c1 (stereo unspecified) | -7.18
7 | O=C(Nc1cccn(Cc2ccc(F)cc2)c1=O)c1cnc[nH]1 | 0.0616
8 | Cc1noc(C(C)C)c1C(=O)NCc1cccc(CN(C)C)c1 | -8.23
9 | O=C(NCc1cc(Cl)ccn1)NCc1ccco1 | 8.5
10 | O=c1[nH][nH]cc1-c1ccnc(NCCc2cccnc2)n1 | -8.86
11 | CCCc1n[nH]c(C2CN(CCNC3CCCCC3)CCO2)n1 (stereo unspecified) | 2.75
12 | COCC1CN(C(C)=O)CCN(c2cc(C)ncn2)C1 (stereo unspecified) | 4.96
13 | Cn1cc(S(=O)(=O)NCc2ccc(F)cc2)cn1 | 1.25
14 | NC(=O)CN1CCC2(CC1)C[C@@H](O)[C@H](c1ccccc1)NC2=O | -23
15 | CC(=O)N1CCC(N[C@@H]2CO[C@H](CNC(=O)C3CCCC3)[C@H]2O)CC1 | -2.17
16 | O=C1NCCN1CCNCC1(O)CCCN(CCC2CCCCC2)C1=O (stereo unspecified) | -1.04
17 | Cc1cnn(CCNCc2c(C)nn(CCO)c2C)c1 | 6.35
18 | Cc1oc(-c2ccsc2)nc1CNCCn1cccn1 | -3.36
19 | CC(=O)Nc1nc(C(=O)Nc2ccc(N3CCCCC3)nc2)cs1 | 9.46
20 | Cc1cn(Cc2ccc(F)cc2)nc1N | -8.99
21 | O=C(c1ccco1)N1CCC2(CC1)C(=O)NCCN2CC1CC1 | 4.3
22 | CN(C)C(=O)Cn1c(C2CC2)c(CN2CCC(O)CC2)c2cccnc21 | -4.9
23 | CC(C)c1ccc(O)c(C(=O)N2CCN(Cc3cscn3)CC2)c1 | -3.24

Row | Structure (SMILES) | cytotoxicity at 10 µM [%]
24 | CCOC(=O)N1CCN(C(=O)C2Cc3ccccc3CN2C)CC1 (stereo unspecified) | -19.2
25 | O=C(CC1CCN(c2cccnn2)CC1)Nc1nncs1 | 1.01
26 | Cc1nccnc1C1CCN(C2CCCC2O)CC1 (stereo unspecified) | -1.35
27 | O=C1NCCN(CC2CC2)C12CCN(Cc1ccc3c(c1)OCO3)CC2 | -1.06
28 | Cc1ccc(C(=O)N2CCO[C@H]3[C@@H](OCc4ccccn4)CC[C@@H]32)o1 | -2.42
29 | CN(C)C(=O)c1cnc2n1CCN(Cc1cccnc1)C2 | -67
30 | CC(C)c1ccc(S(=O)(=O)N2CCCC3(CCCN3S(C)(=O)=O)C2)cc1 (stereo unspecified) | -0.96
31 | Cn1cc(C2(C)CN(Cc3ccc(Cl)c(F)c3)CCO2)cn1 (stereo unspecified) | 4.98
32 | N#Cc1ccc(OC2CCN(C(=O)c3ccccc3Cl)CC2)nc1 | 3.93
33 | CC(C)(C)c1cccc(OCC(=O)NS(=O)(=O)c2cccnc2)c1 | -12.5
34 | CC1=Nc2c(c(=O)[nH]n2C2CCCC2)C(c2cccnc2)S1 (stereo unspecified) | -0.955
35 | CN1CCCC(C(=O)N2CCC(Oc3ncccn3)CC2)C1 (stereo unspecified) | -5.2
36 | Cn1nc2c(cc1=O)CN(CCOc1ccccc1C#N)CC2 | 18
37 | Cc1cc(C(=O)N2CCCC(C)C2)ccc1NCc1nc(C2CC2)no1 (stereo unspecified) | -8.38
38 | COc1ccc2c(ccn2CCC(=O)N[C@H](C(=O)O)C(C)C)c1 | 5.98
39 | Cc1nn(C)c2ncc(CN3CCCCCC3)cc12 | 0.106
40 | CCCc1nc(C)c(C(=O)NCCN2CCN(CC)CC2)s1 | -10.6
41 | CCN(CC)S(=O)(=O)N(CC)Cc1ccc2c(c1)OCCO2 | 4.66
42 | COc1ccc(OC2CCN(C(=O)c3ccc(C(C)=O)s3)CC2)cc1 | 3.58
43 | CN(Cc1ccco1)Cc1cncc2c1CCN(Cc1ccoc1)C2 | -108
44 | Cc1ccc2c(c1)SCC(=O)N2Cc1noc(C2CC2)n1 | 7.4
45 | Cc1noc(NCc2cc(F)ccc2F)n1 | -4.86
46 | COCCN(CCOC)C(=O)c1cnn(C)c1-n1c(C)ccc1C | -144

Row | Structure (SMILES) | cytotoxicity at 10 µM [%]
47 | Cc1[nH]nc(-c2ccc(F)cc2)c1CC(=O)NCC1CCOCC1 | -0.707
48 | COc1ccc(OCc2nccc(-c3cc(C(=O)O)ccn3)n2)cc1 | -4.81
49 | Cc1cnc(-c2nc(NC3CC3)ncc2-c2onc(C)c2C)cn1 | -27.9
50 | CS(=O)(=O)CC(=O)NCC1OCCc2cn(CC3CC3)nc21 (stereo unspecified) | 3.45
51 | CC(=O)N1CCC2(CCN(CC(C)C)C2)C1 (stereo unspecified) | 5.41
52 | CNC(=O)[C@H]1C[C@@H]2CN(C(=O)c3cscn3)C[C@@H]2N1S(C)(=O)=O | -5.17
53 | CC(C)OCCOCc1cccc(NC(=O)NCc2cnn(C)c2)c1 | -1.11
54 | N#Cc1ccccc1N1CCN(CCC(=O)N2CCOCC2)CC1 | 10
55 | CCn1ncnc1C(C)NC(=O)C1CCN(C2CCCCC2)CC1 (stereo unspecified) | -149
56 | COCCCC(=O)N(CCC(=O)O)Cc1ccc(F)c(F)c1 | 4.91
57 | COCCN1C[C@@H]2CN(Cc3ccc(F)cc3)C[C@@H]2C1=O | -0.744
58 | CNS(=O)(=O)c1cc(C(=O)N(C)Cc2sccc2C)c(C)o1 | -8.43
59 | CC(=O)Nc1ncc(S(=O)(=O)Nc2cccc(O)c2)s1 | 8.49
60 | COc1ccc(F)c(-c2cc(C(=O)NC3CC3)ccn2)c1 | -1.36
61 | CSc1nsc(SCC(=O)c2cc3c(cc2Cl)NC(=O)C3)n1 | 5.13
62 | Cc1nc(N2CCCC2)nc2c1CCN(C(=O)C1CCC1)CC2 | 3.39
63 | Cn1cc(C2CC3(CCN(C(=O)c4ccsc4)CC3)NC2=O)cn1 (stereo unspecified) | -3.7
64 | CCN(CC)CCCNCC1CCOC(C)(C)C1 (stereo unspecified) | -6.01
65 | O=S(=O)(C1CC1)N1CCO[C@H]2[C@H](OCC3CC3)CC[C@@H]21 | 5.61
66 | O=C(CN1CCN(c2ncnc3cccc(F)c23)CC1)N1CCCC1 | 3.65
67 | Fc1cnc(N2CC3(CCN(CC4CC4)C3)C2)nc1 | -2.73
68 | O=C1CC2(CCN(c3nncs3)C2)CN1c1ccc2c(c1)OCCO2 (stereo unspecified) | 6.66
69 | Nc1nc(CC(=O)N2CCCC(CCc3cccc(F)c3)C2)cc(=O)[nH]1 (stereo unspecified) | -6.12

Row | Structure (SMILES) | cytotoxicity at 10 µM [%]
70 | c1csc(CN2CCn3c(Cn4cncn4)cnc3C2)n1 | -5.97
71 | O=C(NCCCN1CCOCC1)c1ccnc(OCc2ccccc2)c1 | -21.4
72 | COc1ccc(CNC(=O)c2nc3c(s2)CCN(C(C)=O)CC3)cc1 | -76.6
73 | CC(=O)C(Cc1ccccc1)NC(=O)CSc1nncn1C (stereo unspecified) | 3.16
74 | COc1cc(C(=O)NS(=O)(=O)c2cccc(C#N)c2)cc(Cl)c1OC | -3.93
75 | COC(=O)c1ccc(S(=O)(=O)NCc2cccnc2N(C)C)cc1 | 9.3
76 | O=C(NC1CC1)C1=CC2(CCN(CC3CC3)CC2)c2ccccc21 | 3.11
77 | OCCC[C@@H]1CN(c2ncc(Cl)cc2Cl)CC[C@@H]1N1CCOCC1 | 4.24
78 | CN(Cc1cccs1)C(=O)CNC1CCc2ncnn2C1 (stereo unspecified) | 3.03
79 | Cc1ccc(CN(CCCN2CCOCC2)Cc2cncn2C)o1 | -40.3
80 | O=C(Cc1csc(-c2ccco2)n1)N1CCN(CCO)CC1 | -0.337
81 | O=C(Cn1ccnc1)N1CCC(n2cc(-c3cccc(Cl)c3)nn2)CC1 | -23.4
82 | CC(=O)N(Cc1noc(C)n1)C1CCN(Cc2c(C)noc2C)C1 (stereo unspecified) | -9.55
83 | NC(=O)C1CCN(c2nccc(-c3c[nH]nc3C3CCCCC3)n2)CC1 | -10.6
84 | O=S(=O)(NCCCn1cncn1)c1ccc2c(c1)OCCCO2 | 3.51
85 | Cc1cc(NC(=O)NCCO)nn1-c1ccc(Cl)cc1Cl | -136
86 | c1ccc([C@@H]2CN(Cc3cccnc3)C[C@H]2c2cc[nH]n2)cc1 | -4.24
87 | Nc1nc(Sc2cccs2)cc(N2CC[C@H](CO)[C@H](O)C2)n1 | 2.68
88 | CNc1cccc(C2CN(C(=O)c3c[nH]cn3)CCO2)n1 (stereo unspecified) | 6
89 | COc1cccc2c1N(CC(=O)Nc1ccc(Br)cn1)CCC2 | 36.5
90 | C1CCC(c2nn3c(C4CCCO4)nnc3s2)C1 (stereo unspecified) | 8.51
91 | Cc1ccc(N2C[C@H]3OCC[C@H]3[C@H](C(=O)NCc3ccco3)C2)nn1 | -67.4
92 | CS(=O)(=O)N1CCCCC1CCc1ccc(O)cc1 (stereo unspecified) | -0.311

Row | Structure (SMILES) | cytotoxicity at 10 µM [%]
93 | Cn1cccc1CCC(=O)N1CCC2(CC1)c1ccccc1CC2O (stereo unspecified) | -8.57
94 | Cc1cc(N[C@H](CO)COCc2ccccc2)n2nc(C)cc2n1 | 0.324
95 | Cc1ccc(OCCN2CCC(c3ccnn3CCO)CC2)cc1 | -3.29
96 | CN(C(=O)C1CCN(Cc2cnc3ccccn23)CC1)c1ccccc1 | 38.9
97 | Cc1ccsc1C(=O)N1CC(C(=O)N2CCCC2)C2(CCOCC2)C1 (stereo unspecified) | 3.68
98 | Cc1cc(NC(=O)NCc2cccnc2OC2CCCC2)n(C)n1 | -1.07
99 | Cc1cc(C(=O)N(C)Cc2cnn(C)c2)c(NC(=O)C(C)(C)C)s1 | 0.254
100 | Cc1ccccc1-n1cnnc1SCCOCC1CCCO1 (stereo unspecified) | -3.73
101 | Cc1ccc(C(=O)N(Cc2ccc(F)cc2)C2CC2)c(=O)[nH]1 | -1.4
102 | CC(C)c1nccn1C(C)C(=O)NC1CCOCC1 (stereo unspecified) | -2.07
103 | COc1cc(CN2CCCC2)ccc1Oc1ncccc1C(F)(F)F | 0.96
104 | CC(NC(=O)c1ccoc1)C(=O)N(C)Cc1ccsc1 (stereo unspecified) | -1.77
105 | Cc1cccc(N2N=C(C(=O)NC(C)CCc3ccco3)CCC2=O)c1 (stereo unspecified) | -10.1
106 | CC(=O)N1CCN(CCNS(=O)(=O)c2cc(F)cc(F)c2)CC1 | 7.24
107 | CCOCCn1nc(C)cc1C(=O)N1CCOCC(CO)C1 (stereo unspecified) | -20
108 | COCCN1CCN(Cc2ccc3nsnc3c2)[C@H]2CS(=O)(=O)C[C@H]21 | -5.94
109 | CN(C)C(CNS(=O)(=O)c1cnn(C)c1)c1cccc(F)c1 (stereo unspecified) | 5.66
110 | Cc1nn(C)cc1-c1cc(C(F)(F)F)nc(NC2CCN(C)CC2)n1 | 11.7
111 | O=C(NC[C@]1(O)CN(Cc2ccccc2F)C[C@H]1O)c1ccccn1 | 1.15
